According to PMC9597438 (Journal of Ginseng Research, 2022):

Legend:
[1] = Cytotoxic; format: cell-based, human; conditions: human, Hep3B cells
In short: (§1)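 Hep3B cells in DMEM/10% FBS (5×10^4/well) adhered for 12 h under normoxia. They were exposed for 24 h to final 0.3, 1, 3, 10 and 30 µM, triplicate wells per level. MTT was added for 4 h in the dark, formazan was dissolved in DMSO with 10 min shaking, and absorbance was read at 492 nm. Mean ± SD, n = 3.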

[2] = test system: HIF-1α protein expression in HeLa cells; test: Western blotting of HIF-1α in HeLa cells; format: cell-based, human; conditions: 1% O2, 12 h, 3, 10, 30 μM, nuclear extract
In short: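 HeLa cells were held 12 h under normoxia or hypoxia (1% O₂) with 3, 10 or 30 µM. Nuclear extracts were quantified by BCA, and 30 µg per lane was resolved by SDS-PAGE and transferred to PVDF. Membranes were blocked in 5% nonfat milk, probed with anti-HIF-1α overnight at 4 °C, then secondary for 2 h, and detected by chemiluminescence. Three independent experiments.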

[3] = test system: HIF-1α transcriptional activity in Hep3B cells; test: HRE luciferase reporter assay; format: cell-based, human
In short: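 Hep3B cells at 60–80% confluence were transfected with an HRE-luciferase plasmid (legend adds pRL-CMV) using Lipofectamine 2000 for 24 h. They were reseeded at 5×10^4/well for 24 h, then treated under hypoxia (1% O₂, 5% CO₂, 94% N₂, 37 °C) at final 0.3–30 µM, triplicate wells. Treatment ran 12–16 h per methods, 24 h per legend. Cells were lysed 1 h and luminescence read.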

[4] = test system: nuclear accumulation of HIF-1α in HeLa cells; test: Immunofluorescence staining of HIF-1α; format: cell-based, human; conditions: 1% O2, 12 h, 30 μM
In short: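 HeLa cells (1×10^4/well) adhered for 24 h and were held under normoxia or hypoxia (1% O₂) for 12 h with or without 30 µM. Processing: 4% paraformaldehyde at room temperature for 30 min, 0.2% Triton X-100, 5% BSA block for 30 min. Anti-HIF-1α ran overnight at 4 °C, secondary 30 min at room temperature, DAPI 30 min. Imaged by fluorescence microscopy at 400×.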

[5] = test system: MMP-9 expression in HeLa cells; test: Western blotting of MMP-9 in HeLa cells; format: cell-based, human; conditions: 10 μM, 12 h
In short: (§2)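 HeLa cells were treated with or without 3, 10 or 30 µM for 12 h. Whole-cell extracts were separated by SDS-PAGE, transferred to PVDF and blocked in 5% nonfat milk. Blots were probed overnight at 4 °C for the named protein (Bax, Bcl-2, MMP-9 or cleaved caspase-3), then secondary for 2 h, with chemiluminescent detection. Three independent experiments.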

[6] = test system: HeLa cervical cancer xenograft; test: In vivo antitumor activity, HeLa cervical cancer xenograft; parameters: species or system athymic Nu/Nu nude mice; conditions: nude mice with HeLa tumors, ip, vs control, p < 0.001
[7] = test system: Bcl-2 expression in HeLa cells; test: Western blotting of Bcl-2 in HeLa cells; format: cell-based, human; conditions: HeLa cells, 3, 10, 30 μM, 12 h, vs control group
In short: as §2

[8] = test system: VEGF protein expression in HeLa cells; test: Western blotting of VEGF in HeLa cells; format: cell-based, human; conditions: hypoxia, 12 h
In short: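 After 12 h incubation under normoxia or hypoxia (1% O₂) at the indicated concentrations, HeLa cell protein was quantified by BCA and separated by SDS-PAGE onto PVDF. Blots were blocked in 5% milk and probed for VEGF overnight at 4 °C, then secondary 2 h, with chemiluminescent detection. Three independent experiments.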

[9] = test system: cleaved caspase-3 expression in HeLa cells; test: Western blotting of cleaved caspase-3 in HeLa cells; format: cell-based, human; conditions: HeLa cells, 3, 10, 30 μM, 12 h, concentration-dependent
In short: as §2

[10] = test system: HIF-1β expression in HeLa cells; test: Western blotting of HIF-1β in HeLa cells; format: cell-based, human; conditions: hypoxia, 12 h, whole-cell lysates
In short: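 HeLa cells were held 12 h under normoxia or hypoxia (1% O₂) at the indicated concentrations. Whole-cell lysates were run on SDS-PAGE, transferred to PVDF and blocked in 5% milk. Anti-HIF-1β ran overnight at 4 °C, secondary 2 h, chemiluminescent detection. Three independent experiments.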

[11] = test system: Bax expression in HeLa cells; test: Western blotting of Bax in HeLa cells; format: cell-based, human; conditions: HeLa cells, 3, 10, 30 μM, 12 h, vs control group
In short: as §2

[12] = test system: HeLa cells; test: Transwell invasion assay; format: cell-based, human; conditions: HeLa cells, 3, 10, 30 μM, vs control
In short: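 Matrigel-coated Transwell inserts were loaded with HeLa cells pretreated with or without 3, 10 or 30 µM, in serum-free DMEM in the upper chamber; the legend gives 12 h exposure. The lower chamber held DMEM with 10% FBS. After 24 h invasion at 37 °C, cells on the lower side were fixed in 4% paraformaldehyde, stained with 0.1% crystal violet and photographed at 200×.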

[13] = test system: Hep3B cells; test: Cytotoxic; format: cell-based, human; conditions: 24 h, concentrations as high as 30 μM
In short: as §1

[14] = test system: HeLa cells; test: Colony formation assay; format: cell-based, human; conditions: HeLa cells, 3, 10, 30 μM, 10 days
In short: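 HeLa cells (1×10^3/well, 6-well) were plated for 12 h and given fresh medium with 3, 10 or 30 µM. They grew 10 days until colonies were visible, then were fixed in 10% formaldehyde, stained with 1% crystal violet, washed in PBS and air-dried.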

[15] = test system: HeLa cells; test: Apoptosis assay; format: cell-based, human
In short: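 HeLa cells (5×10^5/well) adhered for 24 h, then were exposed to 3, 10 or 30 µM for 24 h per methods; the legend gives 12 h under hypoxia. Cells were washed twice in PBS and taken into binding buffer (10 mM HEPES pH 7.4, 140 mM NaCl, 2.5 mM CaCl₂). They were stained with Annexin V-FITC and 2 µg/mL propidium iodide, 15 min, 37 °C, dark, then read by flow cytometry.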

[16] = test system: HeLa cells; test: Cell migration assay; format: cell-based, human; conditions: 3, 10, 30 μM, 12 h, vs control group
In short: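 Scratch assay: HeLa cells (1×10^5/well) adhered for 24 h, were scratched with a sterile pipette tip, washed three times in PBS and switched to serum-free medium. Cells got 3, 10 or 30 µM for 12 h. The same fields were imaged at 200×, and migration was scored as final versus initial gap width.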

[17] = test system: HeLa cells; test: EdU labeling and immunofluorescence; format: cell-based, human; conditions: HeLa cells, 3, 10, 30 μM, 12 h
In short: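 HeLa cells (5×10^4/well) were plated for 24 h and treated with 3, 10 or 30 µM for 12 h. EdU was pulsed for 1 h. Cells were fixed in 4% paraformaldehyde for 30 min, permeabilised in 0.5% Triton X-100 for 10 min and reacted in 1× Apollo cocktail for 30 min. Nuclei were counterstained with Hoechst 33342 and imaged by fluorescence microscopy.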

Structure (SMILES) | IC50 at 24 h [1] [µM] | HIF-1α protein content [2] | transcriptional activity of HIF-1α (HRE-mediated reporter gene expression) ([3]; hypoxia (1% oxygen), from 0.3 μM upward) | efficacy (HIF-1α transcription inhibition) relative to 20(R)-panaxotriol ([3]; ratio of IC50 values) | HIF-1α expression in the nucleus [4] | expression levels of MMP-9 [5] | tumor volume [6] | levels of Bcl-2 [7] | VEGF protein expression levels [8] | expression levels of cleaved caspase-3 [9] | expression level of HIF-1β [10] | expression levels of Bax [11] | number of tumor cells that crossed the transwell chamber (invasion) [12] | cell viability (MTT) [13] | colony formation of cells [14] | percentage of total apoptotic (early and late) cells ([15]; 3 μM) [%] | percentage of total apoptotic (early and late) cells ([15]; 10 μM) [%] | percentage of total apoptotic (early and late) cells ([15]; 30 μM) [%] | migration of HeLa cells (scratch assay) [16] | number of EdU-positive cells [17]
CC1(C)CCCC(C)(C2CCC3(C)C2C(O)CC2C4(C)CCC(OC(=O)[C@@H](N)Cc5c[nH]c6ccccc56)C(C)(C)C4C(O)CC23C)O1 (some centres unmarked) [A13, 6,12-dihydroxy-4,4,8,10,14-pentamethyl-17-(2,6,6-trimethyltetrahydro-2H-pyran-2-yl)hexadecahydro-1H-cyclopenta[a]phenanthren-3-yl tryptophanate] | 6.99 | – | – | – | – | – | – | – | – | – | – | – | – | – | – | – | – | – | – | –
CC(C)(C)OC(=O)NCC(=O)OC1CCC2(C)C(C(O)CC3(C)C2CC(O)C2C(C4(C)CCCC(C)(C)O4)CCC23C)C1(C)C (centres unmarked) [A11, 6,12-dihydroxy-4,4,8,10,14-pentamethyl-17-(2,6,6-trimethyltetrahydro-2H-pyran-2-yl)hexadecahydro-1H-cyclopenta[a]phenanthren-3-yl (tert-butoxycarbonyl)glycinate] | – | dose-dependently reduced | dose-dependent inhibited | more than 100 times | not detected | significantly reduced | significantly inhibit | decreased | dose-dependent decrease | significantly increased | almost no influence | increased | significantly reduced | no adverse effects on cell viability | apparently inhibited | 5.2 | 14.0 | 24.2 | decreased | concentration-dependently suppressed
